Assay outcomes as filed in PubChem.
Sampled rows, rich in hits. Any-hit rate of the full collection: about 4.1%.
UBC13 polyUb – inhibitors of human UBC13 polyubiquitin chain formation | TR-FRET | inhibition, % at 20 µM | 330,000 tested, 0.47% active | AID 485273; in the data active = inhibition above about 45%, passing the limit was not always enough
Target sequence (P61088 whole entry, looked up): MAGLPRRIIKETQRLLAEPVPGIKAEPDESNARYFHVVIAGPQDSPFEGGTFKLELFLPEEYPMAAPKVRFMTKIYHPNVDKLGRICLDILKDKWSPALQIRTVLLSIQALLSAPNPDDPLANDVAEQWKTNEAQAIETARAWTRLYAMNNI
Mdm2 MdmX PPI – human Mdm2/MdmX binding inhibition; inhibition, % at 8 µM; SaOS-2 split-luciferase Mdm2/MdmX complementation, luminescence; 330,000 tested, 3% active; AID 485346; O15151+Q00987;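 active = inhibition of at least 50% at 8 µM in the primary screen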
Apaf1 inhib – human Apaf-1 inhibition. O14727. reconstituted apoptosome caspase-3 activity, DEVD-Rh110 fluorescence. inhibition, % at 20 µM. 330,000 tested, 0.71% active. AID 489030; active = inhibition of at least 40% at 20 µM;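 also: plate controls were DMSO wells for no effect and DEVD-CHO caspase inhibitor wells for full effect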
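System – cell-free apoptosome with Apaf-1, procaspase-3 and caspase-9 · Buffer or medium – pH 7.5 Hepes buffer with CHAPS, BSA, DTT · Also added – cytochrome c with DEVD-Rh110 · Times – 30 min compound preincubation, 50 min activation, room temperature · Technique – Rh110 fluorescence intensity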
UPR XBP1 act – activators of adaptive arm of unfolded protein response (XBP1) | activation, % at 20 µM | CHO-XBP1 luciferase reporter, IRE1-XBP1 UPR activation, luminescence; percent of tunicamycin response, DMSO as zero | AID 463104 | 330,000 tested, 0.33% active;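 active = versus positive control, 20 µM dose yields 30% or more activation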;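 also: 100% = tunicamycin at 10 µg/mL and 0% = DMSO only wells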
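Material: CHO-XBP1 cells stably carrying IRE1-XBP1-driven luciferase reporter / Amount: 1000 cells per well / Compound: 20 µM, 1% DMSO / Times: 6 h treatment, 37 °C / Detection: luciferase luminescence / Measure: % activation of reporter signal versus tunicamycin and DMSO controls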
CHOP UPR activ – activators of apoptotic arm of unfolded protein response (CHOP) | AID 449763 | activation, % at 10 µM | 330,000 tested, 0.34% active | CHO-CHOP luciferase reporter, UPR activation, luminescence; percent of tunicamycin response over DMSO baseline;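 active = at 10 µM dose, activation of 40% or more, normalized to positive control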;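 also: 100% = tunicamycin at 10 µg/mL and 0% = DMSO alone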
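assay system = CHO CHOP reporter cells | amount = 500 CHO-CHOP cells per well | buffer or medium = F12 with 10% FBS | incubation = 16-18 h cell attachment, then 6 h compound exposure, 37 °C | detection = luminescence read with Steady-Glo | read-out = percent activation relative to tunicamycin control | controls = tunicamycin high control, DMSO low control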
Mdm2-MdmX conf – human Mdm2/MdmX binding inhibition, confirmed. shares compounds with Mdm2 MdmX PPI. luminescent assay. inhibition, % at 8 µM. 10,000 tested, 55% active. AID 489028; in the data active = inhibition above about 40%
FLuc counter – full-length luciferase inhibition in Mdm2/MdmX counter-screen; shares compounds with Mdm2 MdmX PPI; SaOS-2 full-length luciferase counterscreen, luminescence; inhibition, % at 8 µM; 6,200 tested, 77% active; AID 504607;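 active = mean inhibition at 8 µM reaching about 37%, which flags the compound as non-specific, limit read from the data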;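 also: p53-null SaOS-2 cells with luciferase driven by a doxycycline-inducible promoter; compound on cells about two nights before reading with doxycycline added after day one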
The depositor's hits bear a star; · = no result given.

SMILES | UBC13 polyUb | Mdm2 MdmX PPI | Apaf1 inhib | UPR XBP1 act | CHOP UPR activ | Mdm2-MdmX conf | FLuc counter
Cn1cc(CN2CCCC(C(=O)Nc3cccc(-c4cc5ccccc5[nH]4)c3)C2)cn1 (stereo unspecified) | 26 | 60* | 13 | 1 | 4 | 15 | ·
Cc1ccccc1N(C(=O)Cn1nnc2ccccc21)C(C(=O)NCc1ccco1)c1ccncc1 (stereo unspecified) | -4 | 18 | 0 | 0 | 1 | · | ·
COCCNC(=S)N/N=C(\C)c1cccc(OC)c1 | -7 | 14 | -9 | 1 | 2 | · | ·
CCCC1(c2ccccc2)NC(=O)N(CC(=O)Nc2sc(-c3ccccc3)cc2C(=O)OCC)C1=O (stereo unspecified) | 14 | 77* | -2 | 4 | 1 | 55* | 53*
COc1ccc(N=Cc2nc(-c3ccco3)oc2O)cc1 | -1 | -2 | 6 | 1 | 3 | · | ·
O=C(NC(Cc1c[nH]c2ccccc12)C(=O)Nc1ccc(F)cc1)c1cccs1 (stereo unspecified) | 10 | 86* | 12 | -2 | -1 | 71* | 70*
Cc1ccc(N2C(=O)N3[C@H]4c5ccccc5OC[C@@H]4[C@@H](c4ccccc4)[C@@]3(C)C2=O)cc1 | -14 | 52* | -7 | -4 | -1 | 17 | ·
N=c1c2c(ncn1Cc1ccco1)Oc1c(ccc3ccccc13)C2c1ccccc1 (stereo unspecified) | 37 | 70* | 20 | 6 | 2 | 70* | 55*
Cc1cc(NC(=O)/C=C/C(=O)N(CC(=O)NC2CCCC2)c2cccc3ccccc23)no1 | -8 | 53* | 15 | -2 | -2 | 32 | ·
CC(=O)NC(c1ccco1)c1cc(F)c2cccnc2c1O (stereo unspecified) | -16 | 57* | -3 | -1 | -2 | 49* | 44*
COc1cccc2cc(-c3cc(=O)oc4cc(C)c(OCC(C)=O)cc34)oc12 | -11 | 55* | 1 | -2 | -2 | -14 | ·
CCOC(=O)C1=C(C)Nc2nc(SCC)[nH]c(=O)c2C1c1ccncc1 (stereo unspecified) | -10 | -18 | 4 | -2 | -2 | · | ·
Cc1cc(C(=O)CN2C(=O)C(=O)N(Cc3ccccc3)C2=O)c(C)n1-c1ccccc1F | -8 | 52* | 16 | -2 | 0 | 51* | 51*
CN(C)CCCN(C(=O)c1ccc2c(c1)CCCC2)c1nc2ccc(F)cc2s1 | 42 | 38 | 9 | 1 | 3 | · | ·
Cc1nn2c(NCc3ccccn3)c3c(nc2c1-c1ccccc1)CCC3 | 28 | 53* | -5 | 2 | 17 | 33 | 7
CCOC(=O)c1c(C)nc2sc(C(=O)Nc3ccc(C(C)=O)cc3)c(N)c2c1-c1ccc(OC)cc1 | 10 | 6 | 8 | -2 | -1 | · | ·
Oc1ccc(/C=N/N2CCN(C3c4ccccc4-c4ccccc43)CC2)cc1 | 32 | -26 | -25 | -2 | 1 | · | ·
COC(=O)C(C)Oc1ccc(-c2nccc(-c3ccccn3)n2)cc1 (stereo unspecified) | 0 | -6 | 12 | 4 | 1 | · | ·
Cc1cccc(NC(=S)NC2CC3C=CC2C3)c1 (stereo unspecified) | 4 | -6 | -22 | -1 | 1 | · | ·
N#Cc1c(Oc2ccc3ccccc3c2)sc(C(=O)c2ccccc2)c1N | 12 | 75* | 12 | 5 | 4 | 26 | ·
CCOC(=O)c1[nH]c(C)c(C(=O)Nc2cc(Cl)ccc2C)c1C | 15 | 66* | -12 | 5 | 0 | 72* | 85*
NC(=O)c1sc2nc3c(c(-c4ccco4)c2c1N)CCCC3 | 13 | 61* | -11 | -2 | -2 | 67* | 37*
Cc1cc(C)n(-c2nc(SCC(=O)O)c3c4c(sc3n2)COC(C)(C)C4)n1 | 20 | 8 | -19 | 4 | 9 | · | ·
CC(=O)n1c2ccccc2c2ccccc21 | 14 | 2 | 1 | 2 | -2 | · | ·
COc1ccccc1C1=NOC(COc2ccc3c(C)cc(=O)oc3c2)C1 (stereo unspecified) | -8 | 58* | 1 | 16 | 1 | 58* | 88*
SMILES | UBC13 polyUb | Mdm2 MdmX PPI | Apaf1 inhib | UPR XBP1 act | CHOP UPR activ | Mdm2-MdmX conf | FLuc counter
Cc1ccc(C(=O)NCCc2nnc3ccc(NCCCN4CCOCC4)nn23)cc1 | 3 | 20 | 5 | -3 | -3 | · | ·
COCCn1c(SCC(=O)Nc2ccc(C(N)=O)cc2)nc2c([nH]c3ccccc32)c1=O | -15 | 74* | -9 | 3 | 0 | 34 | 52*
O=C(O)CCCN1C(=O)/C(=C/C=C/c2ccco2)SC1=S | 44 | 15 | 37 | -2 | -1 | · | ·
CCN1C(=O)[C@H]2[C@@H](c3ccc(-c4ccc(Cl)c(Cl)c4)cc3)N[C@@](C)(C(=O)OC)[C@H]2C1=O | 12 | 22 | 25 | 0 | 2 | · | ·
COC(=O)c1ccccc1NC(=O)c1ccc(-c2ccccc2F)o1 | 13 | 43 | 4 | 1 | 1 | · | ·
C=CCOc1ccc(CNc2ccc3[nH]c(=O)[nH]c3c2)cc1 | -9 | 15 | 2 | -3 | 2 | · | ·
Cc1ccc(NC(=O)CNc2ccccc2N2CCCC2=O)cc1S(=O)(=O)N1CCCCC1 | 11 | 17 | 18 | -1 | 0 | · | ·
CCOc1ccc2nc(C)cc(Nc3ccc(N4CCOCC4)cc3)c2c1 | -1 | 50 | -9 | 1 | -2 | 19 | ·
Cc1cccn2c(=O)c3cc(C(=O)NCCc4ccccc4)c(=N)n(CCCn4ccnc4)c3nc12 | 0 | 51* | 19 | -1 | -2 | 18 | ·
CCC(=O)N1CCc2cc(S(=O)(=O)N3CCN(c4ccccc4)CC3)ccc21 | -2 | 55* | 8 | -9 | 0 | -18 | ·
C=C1CC(C(=O)N/N=C/c2ccccc2)C1 | -18 | -44 | 8 | 0 | 4 | · | ·
O=c1[nH]c(C2CCN(S(=O)(=O)c3ccc4c(c3)OCCO4)CC2)nc2c1nnn2Cc1ccccc1F | -9 | 16 | 22 | 2 | -2 | · | ·
Cc1cccc(CNc2ncnc3ccc(-c4ccc5c(c4)OCO5)cc23)c1 | 3 | 12 | 23 | -2 | -1 | · | ·
O=C(Nc1ccc(N2CCOCC2)cc1)c1cnsn1 | 4 | 70* | -6 | -6 | -11 | 68* | 32
CNC[C@H](CC1CCCCC1)NC[C@H](CO)NCCc1cccc(C(F)(F)F)c1 | 38 | 99* | 10 | 13 | 5 | 97* | 58*
COC(=O)c1ccc(C)c(NS(=O)(=O)c2ccc3c(c2)OCCO3)c1 | 8 | 64* | -5 | 6 | -2 | 60* | 78*
Cc1ccccc1NS(=O)(=O)c1ccc(C(=O)NCCCN2CCCC2=O)cc1 | 0 | 16 | -4 | 2 | 1 | · | ·
Cc1nn(-c2ccccc2)c(N2CCCC2)c1/C=N/NC(=O)c1cc(-c2cccs2)nc2ccccc12 | -5 | 31 | 0 | -2 | 0 | · | ·
